According to ChEMBL document CHEMBL1157223, “Lupeol long-chain fatty acid esters with antimalarial activity from Holarrhena floribunda” (J Nat Prod, 2006):
Values after ≈ are worked out from the molar mass of the structure shown. Values joined by “and” are separate entries in the source; they are usually repeats but may differ in a detail not shown here. Equal entries are not always repeated.

Key:
Plasmodium falciparum [1] = assay: Antimalarial activity after 24 hrs against chloroquine-sensitive Plasmodium falciparum 3D7 by [3H]hypoxanthine uptake; assay type: functional, organism-based
Outline: (§1)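 Human type B+ erythrocytes at 2% parasitemia and 4% hematocrit in RPMI-1640 (0.5% Albumax II, 16 µM hypoxanthine, HEPES, glucose); after 30 min at 37 °C, drug was added to final 1% parasitemia and 2% hematocrit. Test range 7.8–500 µM, with chloroquine at 3.9–500 nM and final DMSO under 2%. Incubation was 24 h, then [3H]-hypoxanthine for 18–24 h more; filters were counted. IC50 came from curve fitting, quadruplicates, 2–3 runs.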

Plasmodium falciparum [2] = assay: Antimalarial activity against chloroquine-resistant Plasmodium falciparum FCR3 Gambia as 24 hrs [3H]hypoxanthine uptake; assay type: functional, organism-based; details: FCR-3/Gambia; outline: as §1
Plasmodium falciparum [3] = assay: Antimalarial activity after 48 hrs against Plasmodium falciparum W2 by [3H]hypoxanthine uptake
Plasmodium falciparum [4] = assay: Antimalarial activity after 48 hrs against Plasmodium falciparum D6 by [3H]hypoxanthine uptake

| SMILES | IC50 (Plasmodium falciparum [1]) | IC50 (Plasmodium falciparum [2]) | IC50 (Plasmodium falciparum [3]) [mg/L] | IC50 (Plasmodium falciparum [4]) [mg/L] |
| --- | --- | --- | --- | --- |
| C=C(C)[C@@H]1CC[C@]2(C)CC[C@]3(C)[C@H](CC[C@@H]4[C@@]5(C)CC[C@H](OC(=O)COCCCCCCCCCCCCCCCCCCCCCCCC)C(C)(C)[C@@H]5CC[C@]43C)[C@@H]12 | 135 µM | 84 µM and 69000 µg/mL | – | – |
| C=C(C)[C@@H]1CC[C@]2(C)CC[C@]3(C)[C@H](CC[C@@H]4[C@@]5(C)CC[C@H](OC(=O)CC(O)CCCCCCCCCCCCCCCCC)C(C)(C)[C@@H]5CC[C@]43C)[C@@H]12 (stereo not given in full) | 282 µM | 269 µM | – | – |
| C=C(C)[C@@H]1CC[C@]2(C)CC[C@]3(C)[C@H](CC[C@@H]4[C@@]5(C)CC[C@H](O)C(C)(C)[C@@H]5CC[C@]43C)[C@@H]12 [LUPEOL] | 106 µM and 45000 µg/mL | 97 µM and 41000 µg/mL | – | – |
| OC(c1cc(C(F)(F)F)nc2c(C(F)(F)F)cccc12)C1CCCCN1 (stereo not given) [MEFLOQUINE] | – | – | 28.5 (≈ 75.3 µM) | 2550 (≈ 6740 µM) |
| C=C[C@H]1CN2CC[C@H]1C[C@H]2[C@H](O)c1ccnc2ccc(OC)cc12 [QUININE] | – | – | 67 (≈ 207 µM) | 25 (≈ 77.1 µM) |
